# Data: ChEMBL document CHEMBL1148398, “Design, synthesis, and biological evaluation of thio-containing compounds with serum HDL-cholesterol-elevating properties” (2004)
# Assays:
# Rattus norvegicus [1] = assay: Effect of compound on gain in body weight in 2nd group of normal chow-fed male rats after a dose of 2 mg/kg/day; type: functional
# In short: (§1)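 Male Sprague–Dawley CD rats (60–80 g) on standard chow under a reversed 12 h light/dark cycle. Compound was suspended in 1.3% Tween 80/0.25% CMC and given as a single daily oral gavage dose for 4 days. Rats were fasted overnight and killed 24 h after the last dose. Serum ALT, AST, ALKP and LDH were read on a clinical analyzer. Weight gain was start versus end weight. Mean ± SEM, n = 6.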
# Rattus norvegicus [2] = assay: Effect of compound on gain in body weight in 3rd group of normal chow-fed male rats after a dose of 5 mg/kg/day; type: functional; in short: as §1
# Rattus norvegicus [3] = assay: Percent change in total plasma cholesterol following oral administration of compound in normal chow-fed rats at 100 mg/kg/day for 4 days; type: functional
# In short: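 Chow-fed male Sprague–Dawley CD rats, 60–80 g, gavaged 100 mg/kg/day for 4 days in 1.3% Tween 80/0.25% CMC. Fasted overnight, bled 24 h after the last dose. Total cholesterol and glycerol-blanked triglycerides read enzymatically; lipoproteins by FPLC with cholesterol per fraction. % change versus control; six per group, p < 0.05.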
# Rattus norvegicus [4] = assay: Effect of compound on alanine aminotransferase (ALT) levels in 6th group of normal chow-fed male rats after a dose of 50 mg/kg/day; type: functional, organism-based; in short: as §1
# Rattus norvegicus [5] = assay: Effect of compound on aspartate aminotransferase (AST) levels in 7th group of normal chow-fed male rats after a dose of 100 mg/kg/day; type: functional, organism-based; in short: as §1
# Rattus norvegicus [6] = assay: Effect of compound on liver weight in 2nd group of normal chow-fed male rats after a dose of 2 mg/kg/day; type: functional
# In short: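 Male Sprague–Dawley CD rats, 60–80 g, on chow with a reverse 12 h light/dark cycle. Given one oral gavage dose daily for 4 days, suspended in 1.3% Tween 80/0.25% CMC. Fasted overnight and sacrificed 24 h after the last dose for blood and liver. Serum liver enzymes read on a clinical analyzer. Six per group, mean ± SEM.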
# Rattus norvegicus [7] = assay: Effect of compound on relative liver weight in 3rd group of normal chow-fed male rats after a dose of 5 mg/kg/day; type: functional
# In short: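 Chow-fed male Sprague–Dawley CD rats, 60–80 g, dosed by oral gavage once daily for 4 days in 1.3% Tween 80/0.25% CMC. Fasted overnight and sacrificed 24 h after the last dose. Liver weight expressed as % of body weight at termination. Six per group, mean ± SEM.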
# Rattus norvegicus [8] = assay: Effect of compound on high-density lipoprotein cholesterol levels in 2nd group of normal chow-fed male rats after a dose of 2 mg/kg/day; type: functional, organism-based
# Rattus norvegicus [9] = assay: Effect of compound on high-density lipoprotein cholesterol levels in 4th group of normal chow-fed male rats after a dose of 10 mg/kg/day; type: functional, organism-based
# Rattus norvegicus [10] = assay: Effect of compound on high-density lipoprotein cholesterol levels in 7th group of normal chow-fed male rats after a dose of 100 mg/kg/day; type: functional, organism-based
# Rattus norvegicus [11] = assay: Effect of compound on low-density lipoprotein cholesterol levels in 2nd group of normal chow-fed male rats after a dose of 2 mg/kg/day; type: functional, organism-based
# In short: (§2)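 Male Sprague–Dawley CD rats, 60–80 g, on standard chow with reverse 12 h light/dark cycle. One oral gavage dose daily for 4 days, suspended in 1.3% Tween 80 and 0.25% CMC. Fasted overnight; sacrificed 24 h after the last dose. Serum TC on clinical analyzer, lipoproteins by FPLC with cholesterol per fraction, T4 on analyzer. Mean ± SEM, six rats per group.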
# Rattus norvegicus [12] = assay: Effect of compound on serum apolipoprotein A1 concentration in chow-fed male rats at a dose of 10 mg/kg/day; type: functional, organism-based
# In short: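 Separate dose-response study in male Sprague–Dawley CD rats, 60–80 g, on chow. Oral gavage once daily for 4 days in 1.3% Tween 80 / 0.25% CMC; fasted overnight, bled 24 h after last dose. Apo-A1 by ELISA with rabbit anti-rat primary, alkaline phosphatase-conjugated anti-rabbit IgG and p-nitrophenyl phosphate substrate. HDL-C by FPLC fractionation. Mean ± SEM, six per group.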
# Rattus norvegicus [13] = assay: Effect of compound on total plasma cholesterol levels in 1st group of normal chow-fed male rats after a dose of 1 mg/kg/day; type: functional, organism-based; in short: as §2
# Rattus norvegicus [14] = assay: Effect of compound on total plasma cholesterol levels in 4th group of normal chow-fed male rats after a dose of 10 mg/kg/day; type: functional, organism-based
# In short: (§3)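 Male Sprague–Dawley CD rats (60–80 g) on Purina 5001 chow with a reverse 12 h light/dark cycle. Dosed once daily by oral gavage for 4 days, suspended in 1.3% Tween 80 / 0.25% CMC. Fasted overnight and bled 24 h after the last dose. Serum TC and glycerol-blanked TG measured enzymatically; VLDL-C by FPLC fractionation with cholesterol assay. n=6, mean ± SEM.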
# Rattus norvegicus [15] = assay: Effect of compound on lactic dehydrogenase (LDH) levels in 3rd group of normal chow-fed male rats after a dose of 5 mg/kg/day; type: functional, organism-based; in short: as §1
# Rattus norvegicus [16] = assay: Effect of compound on very low-density lipoprotein cholesterol levels in 2nd group of normal chow-fed male rats after a dose of 2 mg/kg/day; type: functional, organism-based; in short: as §3
# Rattus norvegicus [17] = assay: Effect of compound on very low-density lipoprotein cholesterol levels in 4th group of normal chow-fed male rats after a dose of 10 mg/kg/day; type: functional, organism-based; in short: as §3
# [18] = Effect on serum lipids in 7th group of normal chow-fed male rats after a dose of 100 mg/kg/day was evaluated as ratio of total plasma cholesterol levels to high-density lipoprotein cholesterol levels; type: functional
# In short: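 Male Sprague–Dawley CD rats, 60–80 g, chow-fed, dosed by oral gavage daily for 4 days in 1.3% Tween 80/0.25% CMC. Fasted overnight, bled 24 h after the last dose. Serum total cholesterol by enzymatic reagent; HDL-C from cholesterol in FPLC fractions; TPC/HDL-C ratio calculated. Six per group, mean ± SEM.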
# Cricetinae gen. sp. [19] = assay: Effect of compound on thyroxine levels in 2nd group of cholesterol-fed male hamsters at 10 mg/kg/day after 14 days of treatment; settings: Mesocricetus auratus
# Cricetinae gen. sp. [20] = assay: Effect of compound on thyroxine levels in 3rd group of cholesterol-fed male hamsters at 30 mg/kg/day after 14 days of treatment; settings: Mesocricetus auratus
# Cricetinae gen. sp. [21] = assay: Effect of compound on thyroxine levels in 4th group of cholesterol-fed male hamsters at 100 mg/kg/day after 14 days of treatment; settings: Mesocricetus auratus
# Cricetinae gen. sp. [22] = assay: Effect of compound on triglycerides level in 1st group of cholesterol-fed male hamsters at 3 mg/kg/day after 14 days of treatment; settings: Mesocricetus auratus
# Cricetinae gen. sp. [23] = assay: Effect of compound on alkaline phosphatase (ALKP) levels in 1st group of cholesterol-fed male hamsters at 3 mg/kg/day after 14 days of treatment; settings: Mesocricetus auratus
# Cricetinae gen. sp. [24] = assay: Effect of compound on low-density lipoprotein cholesterol levels in 2nd group of cholesterol-fed male hamsters at 10 mg/kg/day after 14 days of treatment; settings: Mesocricetus auratus
# Cricetinae gen. sp. [25] = assay: Effect of compound on very low-density lipoprotein cholesterol levels in 4th group of cholesterol-fed male hamsters at 100 mg/kg/day after 14 days of treatment; settings: Mesocricetus auratus
compound,measurement,setting,value
CCN1CC(=O)N(c2cc(Cl)ccc2C)C1=S,Body weight,Rattus norvegicus [1],28.5 g
same,Body weight,Rattus norvegicus [2],30.7 g
same,Change,Rattus norvegicus [3],72.8%
same,Level,Rattus norvegicus [4],62 U l-1
same,Level,Rattus norvegicus [5],214 U l-1
same,Liver weight,Rattus norvegicus [6],7.3 g
same,Relative liver weight,Rattus norvegicus [7],3.8%
same,Serum level,Rattus norvegicus [8],41 mg/dL
same,Serum level,Rattus norvegicus [9],61 mg/dL
same,Serum level,Rattus norvegicus [10],76 mg/dL
same,Serum level,Rattus norvegicus [11],5.7 mg/dL
same,Serum level,Rattus norvegicus [12],79.2 mg/dL
same,Serum level,Rattus norvegicus [13],55 mg/dL
same,Serum level,Rattus norvegicus [14],85 mg/dL
same,Level,Rattus norvegicus [15],743 U l-1
same,Serum level,Rattus norvegicus [16],2.8 mg/dL
same,Serum level,Rattus norvegicus [17],3.4 mg/dL
same,Ratio,[18],1.56
same,Serum level,Cricetinae gen. sp. [19],5.73 µg/dL
same,Serum level,Cricetinae gen. sp. [20],4.73 µg/dL
same,Serum level,Cricetinae gen. sp. [21],4.02 µg/dL
same,Serum level,Cricetinae gen. sp. [22],431 mg/dL
same,Level,Cricetinae gen. sp. [23],154 U l-1
same,Serum level,Cricetinae gen. sp. [24],136 mg/dL
same,Serum level,Cricetinae gen. sp. [25],81 mg/dL
